TAAR1 antag: human TAAR1 antagonists, primary screen, Fluo-8 calcium fluorescence, CHO RD-HGA16 cells. Trace amine-associated receptor 1 (Homo sapiens), Q96RJ0. antagonist. inhibition, % at 3 µM. 360,000 compounds, 1.5% hits;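 active = inhibition above a per-plate cutoff, the mean inhibition of test compounds on that plate plus 3 SD, cut at about 49% in these data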;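 also: 0% = DMSO plus EC80 beta-PEA response and 100% = DMSO alone without agonist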
Target sequence (Q96RJ0 whole entry, looked up): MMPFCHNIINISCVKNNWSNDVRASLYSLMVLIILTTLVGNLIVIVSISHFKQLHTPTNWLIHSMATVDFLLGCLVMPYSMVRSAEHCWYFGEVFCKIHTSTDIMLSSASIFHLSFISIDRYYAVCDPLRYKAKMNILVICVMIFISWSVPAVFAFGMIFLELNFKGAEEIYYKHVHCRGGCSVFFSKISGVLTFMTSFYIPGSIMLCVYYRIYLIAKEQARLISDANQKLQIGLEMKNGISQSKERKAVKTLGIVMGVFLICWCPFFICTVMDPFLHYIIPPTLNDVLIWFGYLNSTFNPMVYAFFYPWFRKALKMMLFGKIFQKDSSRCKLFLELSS
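Assay system: RD-HGA16 CHO cells with stable hTAAR1 and Gα16 / Reagent: EC80 β-phenethylamine stimulus / Doses: 3 µM, single point / Timing: dye loading 75 min at 37 °C, then 30 min room temperature / Measured by: Fluo-8 intracellular calcium dye fluorescence, real-time kinetic reads / Controls: vehicle wells and EC80 agonist wells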
CRFBP-R2 block: antagonists of CRF-BP/CRF-R2 complex, primary screen, cell-based, HEK293, calcium dye fluorescence, uHTS. CRF-induced calcium fluorescence. inhibition, % at 11.8 µM. 350,000 compounds, 0.59% hits;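 active = inhibition of the ligand-induced calcium signal above about 50% at the single tested concentration, limit read from the data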
TMEM16A act: TMEM16A chloride channel activators or potentiators, primary screen, cell-based, HTS. AID 623877, 2012. B-score at 10 µM. HEK293 TMEM16A/YFP-H148Q/I152L, iodide quench fluorescence; active compounds read low. 340,000 compounds, 0.3% hits;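 active = fluorescence-ratio B-score plate-corrected deviation score at least 3 library SD below zero, with starting fluorescence score within 5 deviations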;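 also: channel opened by trigger with iodide after compound preincubation; score built on the fluorescence ratio of max minus min over baseline; more negative score means more quench and so TMEM16A activation or potentiation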
TMEM16A inh: TMEM16A chloride channel inhibitors, primary screen, cell-based, HTS. Anoctamin-1 (Mus musculus), Q8BHY3. HEK293 TMEM16A/YFP iodide influx fluorescence, ionomycin. normalized B-score (activity score, 25-100; higher = stronger inhibition) at 10 µM. 310,000 compounds, 1.2% hits;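 active = ratio plate-corrected score three or more library SD toward inhibition, starting fluorescence score within five deviations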;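 also: score derived from kinetic fluorescence span divided by baseline fluorescence per well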
TAAR1 agonist: human TAAR1 agonists, primary screen, Fluo-8 calcium fluorescence, CHO RD-HGA16 cells. activation, % at 3 µM. vehicle wells 0%, saturating PEA agonist 100%. Trace amine-associated receptor 1 (Homo sapiens), Q96RJ0. 360,000 compounds, 0.99% hits. AID 624467, 2012;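 active = activation above the mean activation of all test compounds in the run plus 3 SD, cut at about 38% in these data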
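Assay system – CHO-derived RD-HGA16 cells with stable Gα16 and human TAAR1 · Compound dosing – one-point dosing at 3 µM (nominal) · Incubation – 17-24 h seeding, 75 min 37 °C dye, 30 min RT · Measured by – kinetic Fluo-8 calcium fluorescence · Control set – DMSO vehicle as 0%, PEA at EC100 as 100% · Repeats – single well for each compound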
CRFR2-BP ag: agonists of CRF-BP/CRF-R2 complex, primary screen, cell-based, HEK293, calcium dye fluorescence, uHTS. CRF-binding protein / CRF receptor 2 complex (human). calcium dye fluorescence (FLIPR); percent of saturating CRF peptide response. activation, % at 13.2 µM. 350,000 compounds, 0.46% hits. AID 588473, 2011;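 active = activation of at least 50%, plus an integration ratio under a set limit after plate pattern correction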;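 also: plate controls were neutral control wells without compound for no effect and CRF at EC100 for full effect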
TMEM16A reconf: TMEM16A chloride channel inhibitors, confirmation, cell-based, re-confirmation | HEK293 TMEM16A/YFP-H148Q, iodide quench fluorescence; ionomycin added to raise cell calcium | shares compounds with TMEM16A inh | 2,300 compounds, 39% hits | AID 652189, 2013 | inhibition, % at 10 µM;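 active = mean duplicate percent inhibition, scaled so buffer wells are 0 and the reference blocker 100, over three buffer SD above buffer mean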
HEK293 Ca mobil: calcium mobilization in TMEM16A/YFP HEK293 cells, confirmation, counter-screen for TMEM16A inhibitor project | calcium response (% of ionomycin), % at 10 µM | shares compounds with TMEM16A inh | AID 652231, 2013 | Fluo4 calcium mobilization | 2,300 compounds, 2% hits;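 active = duplicate-averaged calcium signal over 20% of the ionomycin maximum, relative to buffer baseline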;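 also: each well's signal is peak minus trough fluorescence divided by its pre-addition baseline; 0% = buffer wells and 100% = ionomycin wells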
Parental YFP cnt: iodide YFP quench changes in parental YFP-HEK293, counter-screen for TMEM16A inhibitor project, cell-based | shares compounds with TMEM16A inh | ionomycin | YFP ratio F(max-min)/F0 at 10 µM | 2,300 tested, under 10 active | AID 652233, 2013;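 active = yellow fluorescent protein signal ratio exceeding the buffer control mean by over 5 SD of those controls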;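 also: ratio is mean of duplicate wells from kinetic YFP trace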
ClC-1 rat inh: ClC-1 chloride channel inhibition, selectivity assay for TMEM16A inhibitor project, cell-based, voltage-dependent ClC-1; shares compounds with TMEM16A inh; CHO ClC-1-YFP, iodide influx fluorescence quench; iodide control reads 0, buffer control 100; ratio percent, % at 10 µM; 2,300 tested, under 10 active; AID 652236, 2013;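 active = duplicate-mean ratio percent above the mean of iodide-only control wells, which defines zero, plus 5 of their SD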;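 also: higher percent means stronger block of ClC-1 iodide influx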
Numbers without * were called inactive; i = inactive; / = not tested or not shown. Most compounds without a hit are left out; they make up all but 3.9% or so of the library.

SMILES	TAAR1 antag	CRFBP-R2 block	TMEM16A act	TMEM16A inh	TAAR1 agonist	CRFR2-BP ag	TMEM16A reconf	HEK293 Ca mobil	Parental YFP cnt	ClC-1 rat inh
CCCCNC(=O)C[C@H]1C[C@@]2(C(=O)OC)C(=C[C@H](C3CCCC3)O[C@@H]2C)N(Cc2ccccc2)C1=O	-36.6	/	/	/	0.5	/	/	/	/	/
CCOc1cc(CNCCSc2nnnn2C)cc(Br)c1OCc1ccccc1F	1.2	-2.9	i	i	15.7	-1.9	/	/	/	/
CC(C)(CO)NCC(O)COc1ccc2c(c1)CCC2 (stereo not given)	-3.7	-32.3	i	i	3.2	-0.1	/	/	/	/
O=S(=O)(NCc1ccncc1)c1ccc(Br)s1	11.0	-6.2	i	100*	5.3	-2.5	i	i	-1.12	-18.5
CC(C)(C)OC(=O)NCCCC[C@H](NC(=O)c1[nH]cnc1C(=O)Nc1ccccc1)C(=O)OC(C)(C)C	41.6	-10.7	i	i	12.4	2.7	/	/	/	/
Cc1cccc(C)c1NC(=O)CN1CCN(C(=O)c2cc(C3CC3)nn2-c2ccccc2)CC1	2.8	-12.8	/	/	0.9	0.5	/	/	/	/
COc1ccc(C(=O)N2CCCC(c3nc(-c4cccs4)no3)C2)cc1 (stereo not given)	-2.5	2.3	i	25*	5.5	-0.9	i	i	-1.1	-8.0
Cc1cc(C)c(S(=O)(=O)Nc2ccccc2-c2ccccc2)c(C)c1	40.3	-32.2	i	25*	13.4	3.5	i	i	-1.27	-4.5
Cc1ccccc1-n1c(=O)c(C#N)cc2c(=O)n3ccccc3nc21	6.0	3.6	i	100*	7.6	0.9	i	i	-0.929	-4.5
CCN(Cc1ccccc1)C(c1ccc(C)cc1)c1nnnn1C(C)(C)CC (stereo not given)	11.0	20.6	i	100*	14.1	2.2	i	i	-1.48	0.0
Cc1nn(Cc2ccc(C(=O)Nc3nc4c(C)cccc4s3)o2)c(C)c1Br	-4.5	3.9	i	100*	0.8	6.1	i	i	-1.16	5.5
COC(=O)c1ccc(NS(=O)(=O)c2ccc(OC)cc2)cc1	6.2	-3.9	i	100*	17.9	-3.0	i	i	-1.11	-14.0
COc1ccc(C(=O)N/C(=C/c2ccc(Cl)cc2)C(=O)Nc2ccc(C(=O)O)cc2)cc1	-16.2	5.9	i	i	-0.4	-1.8	/	/	/	/
O=C1Nc2ccccc2-n2nnnc2C1N1CCN(c2ccc(C(F)(F)F)cc2[N+](=O)[O-])CC1 (stereo not given)	-13.6	/	/	/	29.2	/	/	/	/	/
CCOc1ccc(-n2c(=S)sc3c(=O)[nH]c(SCC(=O)C(C)(C)C)nc32)cc1	3.8	23.4	i	100*	14.2	0.3	33.5%*	i	-0.981	-17.0
COc1ccc(OCCN2CCN(C(=O)c3ccc(OC(F)F)c(OC)c3)CC2)cc1	-1.8	1.0	i	i	-3.5	-0.9	/	/	/	/
COc1cc(C(=O)NC(=S)N(C)Cc2ccccc2)cc(OC)c1OC	5.8	11.4	i	i	1.4	1.3	/	/	/	/
O=S(=O)(Nc1ccc(S(=O)(=O)N2CCCCC2)cc1)c1ccc(Br)s1	0.1	-4.8	i	25*	10.5	-3.2	i	i	-0.949	-3.5
COc1cc(NC(=O)COc2cc(O)c3c(c2)OC(C)(C)CC3=O)cc(OC)c1OC	70.1*	-8.5	i	100*	10.8	-3.0	20.5%*	i	-1.32	-29.5
CCNC(=O)C(=O)NCCc1ccc(Cl)cc1	12.0	23.6	i	i	7.0	-1.0	/	/	/	/
O=C(c1ccc(NS(=O)(=O)c2ccccc2)cc1)N1CCOCC1	-2.3	-2.8	i	i	2.8	1.1	/	/	/	/
CCCn1c2ccccc2c2nnc(SCC(=O)Nc3ncccn3)nc21	3.2	11.0	i	100*	3.4	-3.0	i	i	-1.24	-6.0
COc1ccc(-c2noc(CCC(=O)N(C)c3cccc(C)c3)n2)cc1	-3.5	25.2	i	i	8.3	-1.2	/	/	/	/
CC(=O)c1cnc(SCc2ccc(Cl)cc2)nc1C	14.9	-2.1	i	i	12.2	0.5	/	/	/	/
CS(=O)(=O)c1ccc(C(=O)N2CCN(Cc3ccccc3)CC2)cc1	5.8	2.4	i	i	3.1	0.9	/	/	/	/
SMILES	TAAR1 antag	CRFBP-R2 block	TMEM16A act	TMEM16A inh	TAAR1 agonist	CRFR2-BP ag	TMEM16A reconf	HEK293 Ca mobil	Parental YFP cnt	ClC-1 rat inh
Cn1nc(C(C)(C)C)cc1NC(=O)C1(C)CCN1C(=O)CC(c1ccccc1)c1ccccc1 (stereo not given)	-33.8	/	/	/	0.1	/	/	/	/	/
COC(=O)CCc1cccc(CCC(=O)OC)c1	-8.2	11.6	i	25*	5.3	-0.7	i	i	-0.966	-8.5
Cc1cc(C(=O)CSc2nnc(N)s2)c(C)n1Cc1cccs1	-12.0	13.9	i	i	6.1	-0.5	/	/	/	/
CN(CC(=O)Nc1ccc(F)cc1[N+](=O)[O-])Cc1ccccc1	16.1	-6.0	i	i	3.5	0.1	/	/	/	/
COC(=O)c1ccccc1NC(=O)CNc1cc(OC)c(OC)cc1C	-2.8	-9.6	i	25*	1.1	-1.7	i	i	-1.11	-14.0
CCOc1cc(CNc2ccccc2)cc(Br)c1OCC(=O)NC(C)(C)C	39.2	-5.0	i	25*	5.1	7.9	i	i	-0.886	-4.0
O=C(NNS(=O)(=O)c1ccc(F)cc1)c1cc2ccccc2cc1O	2.1	16.2	i	100*	4.4	0.8	23.5%*	i	-0.738	-11.5

Screens deposited in PubChem by several laboratories.
